Screening results: PubChem, Johns Hopkins Ion Channel Center
Sampled rows, rich in hits. Any-hit rate of the full collection: about 3.5%.
RGS4 pot = RGS4 potentiation or activation; HEK293 M3R/inducible RGS4, carbachol calcium flux Fluo4; active compounds read low; B-score at 10 µM; 0.92% of 310,000 active;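 active = B-score of the integrated calcium signal more than 4 SD below the library mean, with starting fluorescence not abnormally high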;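 note: negative B-score means reduced calcium response which marks RGS4 activation or potentiation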
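Also added: carbachol at ECmax as muscarinic agonist stimulus; Assay system: HEK293 cells with stable M3R and inducible RGS4; Timing: overnight RGS4 induction, 30 min dye load 37 °C, 20 min compound RT; Measured by: Fluo4-AM (2 µM) calcium-flux fluorescence, kinetic read.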
MrgX1 ag = agonists of human MrgX1 receptor; Q96LB2; MrgX1-HEK293 cells, Fluo-4 calcium fluorescence, agonist mode; active compounds read high; B-score at 10 µM; 0.44% of 310,000 active; AID 588627;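 active = calcium response B-score plate-corrected fluorescence ratio at least 3 library SD, with starting fluorescence B-score inside 5 SD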
Target sequence (Q96LB2 whole entry, looked up): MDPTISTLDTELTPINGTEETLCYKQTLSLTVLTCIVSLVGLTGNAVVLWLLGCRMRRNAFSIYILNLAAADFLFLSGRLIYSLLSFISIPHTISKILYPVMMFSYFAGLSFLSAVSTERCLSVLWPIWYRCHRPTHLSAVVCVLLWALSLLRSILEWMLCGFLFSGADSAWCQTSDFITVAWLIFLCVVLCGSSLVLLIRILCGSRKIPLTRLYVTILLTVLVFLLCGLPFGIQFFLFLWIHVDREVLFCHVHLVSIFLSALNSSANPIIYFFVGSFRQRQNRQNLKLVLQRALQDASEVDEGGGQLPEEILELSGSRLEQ
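Material: HEK293 cells stably expressing human MrgX1 receptor | Quantity: 15,000 cells per well | Times: Cells plated overnight, dye loaded 0.5 h 37 °C, 0.5 h room temperature | Measured by: Kinetic Fluo-4 NW fluorescence of intracellular calcium | Control set: Positive and negative controls per plate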
MrgX1 PAM = allosterically activates human MrgX1 receptor signaling; Q96LB2; MrgX1-HEK293, Fluo-4 calcium flux, FDSS; active compounds read high; B-score at 10 µM; 0.63% of 310,000 active; AID 588675;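 active = plate-corrected calcium response at least 3 library SD above typical, normal starting fluorescence, not activating the receptor alone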;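 note: compound read alongside a low EC10 to EC30 dose of BAM8-22 agonist; peak minus trough fluorescence over baseline measured at the second addition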
RGS4 block = inhibitors of human RGS4; HEK293 M3R/RGS4 inducible, Fluo-4 calcium flux; active compounds read high; triggered by carbachol at its EC20; B-score at 10 µM; 0.45% of 310,000 active; AID 463165;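 active = B-score, a plate-corrected calcium signal, over three deviations above library mean, with baseline fluorescence within five deviations of library mean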;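 note: RGS4 expression induced by doxycycline in cells with stable M3 receptor; B-score is computed from the integrated fluorescence ratio over baseline after carbachol; higher B-score means a larger calcium signal and so more RGS4 inhibition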
MrgX1 antag = blocks BAM8-22 activation of human MrgX1 receptor. Q96LB2. AID 588676. MRGX1-HEK293 calcium flux, Fluo-4, BAM8-22 antagonism; active compounds read low. 1.3% of 310,000 active. B-score at 10 µM;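 active = calcium-response B-score plate-corrected more than 3 library SD below zero, starting fluorescence within 5 deviations, no agonist response on first addition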;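 note: peak minus trough fluorescence over baseline after final BAM8-22 challenge near maximal dose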
Large screens that a line does not name were inactive.

NNC(=O)c1ccc(CSc2cccc3cccnc23)cc1	MrgX1 antag -4.6
Cc1cc(C)nc(N2CCN(C(=O)CCC(=O)Nc3nnc(C(C)C)s3)CC2)n1	none
COCCCNC(=O)c1cc2c(=O)n3cc(C)ccc3nc2nc1NCC1CCCO1 (configuration not stated)	MrgX1 antag -7.6
CCOC(=O)C1=C(CN2c3ccccc3CC2C)NC(=O)NC1c1ccccc1 (configuration not stated)	none
CCOC(=O)c1c(NC(=O)COC(=O)CC(NC(C)=O)c2ccccc2)sc(C(=O)NC)c1C (configuration not stated)	MrgX1 antag -4.8
CSC1=C(C#N)C(c2ccccc2Cl)C2=C(N1)c1ccccc1C2=O (configuration not stated)	MrgX1 ag 32
Cc1ccc(N2CCN(S(=O)(=O)c3nnc(NC(=O)c4ccco4)s3)CC2)cc1	none
COCCn1c(C)cc(C(=O)CSc2nc3nc(C)cc(C)n3n2)c1C	none
CN(CC(O)Cn1cnc2c1c(=O)n(C)c(=O)n2C)c1ccccc1 (configuration not stated)	none
NC(=O)C1CCN(CC(=O)Nc2ccccc2N2CCOCC2)CC1	none
COc1ccccc1CN(C)C(=O)c1cc(-c2cccs2)nc2ccccc12	RGS4 pot -8.6
CC1CCC2(CC1)NC(=O)N(CC(=O)Nc1cccc(S(=O)(=O)N3CCOCC3)c1)C2=O (configuration not stated)	none
Cc1ccnc(Nc2nc(-c3ccc(Cl)cc3)cs2)c1	none
O=C(/C(N=Nc1cccc(C(F)(F)F)c1)=C(/O)c1cccs1)C(F)(F)F	RGS4 pot -9.2
CC(C)[N+](C)(C)CC#CC(O)(c1ccccc1)c1ccccc1	RGS4 pot -7.8
O=C1S/C(=C/c2ccc(N3CCOCC3)o2)C(=O)N1Cc1c(F)cccc1Cl	MrgX1 PAM 9.4
CN=c1scc(-c2cccs2)n1/N=C/c1ccccc1O	MrgX1 PAM 7.4
COc1ccccc1-n1c(SCC(=O)Nc2ccc(Br)cc2)nc(O)cc1=O	none
O=C(O)C1(c2ccccc2)CCN(S(=O)(=O)c2ccc(F)c(F)c2)CC1	none
COc1ccccc1NC(=S)N(C(C)C)C(C)c1ccccn1 (configuration not stated)	none
COCc1c(Br)c(C)nc(OCC(=O)N/N=C/c2cc(C)n(-c3ccc([N+](=O)[O-])cc3)c2C)c1C#N	RGS4 pot -7.9
CC(=O)NC1C(Oc2ccccc2C)OC2COC(c3ccco3)OC2C1O (configuration not stated)	none
CCNc1nc(N2CCCC2)nc(N2CCCC2)n1	none
O=[N+]([O-])c1ccc(N2CCN(Cc3ccccc3)CC2)s1	MrgX1 antag -5
CC1(C)N=C(SCC(=O)Nc2ccc(Cl)cc2)C(c2ccc(Cl)cc2)=N1	RGS4 pot -7.95
Fc1ccccc1CSc1nc2ccccc2[nH]1	none
CCOc1ccc(NC(=S)N2CCc3cc(OC)c(OC)cc3C2COc2ccc3c(C)cc(=O)oc3c2)cc1 (configuration not stated)	none
CCN1C(=O)/C(=C\N(C)C)S/C1=N\S(=O)(=O)c1ccccc1	MrgX1 PAM 10.4
CC(=O)N1N=C(c2ccc(NS(C)(=O)=O)cc2)CC1c1ccc2nccnc2c1 (configuration not stated)	MrgX1 antag -7.23
CCOc1cc(/C=C(/C#N)C(=O)Nc2ccc(O)cc2)cc(Br)c1O	MrgX1 ag 62
CS(=O)(=O)N(Cc1ccco1)CC(O)Cn1cc(C=O)c2ccccc21 (configuration not stated)	MrgX1 antag -5.7
CCCCCc1cc(=O)oc2c(C(CCN3CCCCC3)c3ccc(OC)cc3)c(OC)cc(OC)c12 (configuration not stated)	none
COc1cccc(/C=C/C(=O)OCC(=O)c2ccc3c(c2)NC(=O)CO3)c1OC	MrgX1 PAM 11
CCCCCCCCCCCC(=O)c1c(O)cccc1O	RGS4 pot -9.2
Cc1ccc(C(C)NC(=O)c2cc3cc(Br)ccc3oc2=N)cc1 (configuration not stated)	RGS4 pot -9.2
Cc1cccc(C)c1OCC(=O)Nc1ccccc1N1CCCCC1	MrgX1 PAM 7.4
CCC(=O)Nc1nc(C)c(-c2csc(Nc3cccc(O)c3)n2)s1	RGS4 pot -7.3, MrgX1 antag -5.4
CCOc1ccc(Nc2nc(NCC3CCCO3)c3ccccc3n2)cc1 (configuration not stated)	RGS4 pot -7.2, MrgX1 antag -5.9
CCCCN(c1nc2ccccc2nc1Cl)S(=O)(=O)c1ccc(C)cc1	none
